From ChEMBL document CHEMBL2203049, “Novel retinoic acid 4-hydroxylase (CYP26) inhibitors based on a 3-(1H-imidazol- and triazol-1-yl)-2,2-dimethyl-3-(4-(phenylamino)phenyl)propyl scaffold” (Bioorg Med Chem, 2012) come the findings set out here.

Each structure is given as a SMILES string. pIC50: −log10 of the molar value. Some results are limits rather than exact numbers.

Series [1] addresses T1, Cytochrome P450 26A1 (Homo sapiens, UniProt O43174).
T1 sequence (O43174 whole entry): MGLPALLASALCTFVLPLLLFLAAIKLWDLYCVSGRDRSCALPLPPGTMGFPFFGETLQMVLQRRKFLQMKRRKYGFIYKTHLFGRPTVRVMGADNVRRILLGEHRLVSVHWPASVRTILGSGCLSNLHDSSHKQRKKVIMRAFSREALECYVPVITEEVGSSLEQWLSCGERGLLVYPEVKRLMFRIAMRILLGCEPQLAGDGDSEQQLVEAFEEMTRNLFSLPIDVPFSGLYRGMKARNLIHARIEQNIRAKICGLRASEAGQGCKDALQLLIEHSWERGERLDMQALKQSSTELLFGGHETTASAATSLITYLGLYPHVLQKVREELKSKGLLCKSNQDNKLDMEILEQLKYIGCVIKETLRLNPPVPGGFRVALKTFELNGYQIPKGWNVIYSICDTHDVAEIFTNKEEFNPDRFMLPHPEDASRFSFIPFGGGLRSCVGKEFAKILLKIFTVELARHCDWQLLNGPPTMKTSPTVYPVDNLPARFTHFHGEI
Put plainly: Inhibition of CYP26A1 in human MCF7 cell microsomes using [3H]ATRA as substrate after 1 hr by scintillation counter analysis. The arrangement: species or system Microsome. The method in brief:
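MCF-7 cells (RPMI 1640, 10% FCS, 2 mM L-glutamine, 37 °C, 5% CO₂) pretreated 24 h with 1 µM RA to induce CYP26; microsomes by differential centrifugation, activity normalised by cytochrome c reductase. 50 µg microsomal protein, 2 mM NADPH, 10 nM ATRA plus 0.1 µCi ³H-ATRA, pH 7.4 Tris/KCl/MgCl₂/BSA, inhibitor 1–1000 nM, 1 h 37 °C; acetonitrile quench, C18 HPLC, flow scintillation; inhibition from metabolite peak area fraction versus no-inhibitor control.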

Series [2] has as its target CYP2C9 (Homo sapiens, UniProt P11712). Put plainly: Inhibition of CYP2C9 in human liver microsomes at 0.4 uM. Format: ADME, Microsome. A general note: Liver microsomes are vesicles of endoplasmic reticulum, rich in cytochrome P450 enzymes.
Series [3] has as its target T2, CYP1A2 (Homo sapiens, UniProt P05177).
T2 sequence (P05177 whole entry): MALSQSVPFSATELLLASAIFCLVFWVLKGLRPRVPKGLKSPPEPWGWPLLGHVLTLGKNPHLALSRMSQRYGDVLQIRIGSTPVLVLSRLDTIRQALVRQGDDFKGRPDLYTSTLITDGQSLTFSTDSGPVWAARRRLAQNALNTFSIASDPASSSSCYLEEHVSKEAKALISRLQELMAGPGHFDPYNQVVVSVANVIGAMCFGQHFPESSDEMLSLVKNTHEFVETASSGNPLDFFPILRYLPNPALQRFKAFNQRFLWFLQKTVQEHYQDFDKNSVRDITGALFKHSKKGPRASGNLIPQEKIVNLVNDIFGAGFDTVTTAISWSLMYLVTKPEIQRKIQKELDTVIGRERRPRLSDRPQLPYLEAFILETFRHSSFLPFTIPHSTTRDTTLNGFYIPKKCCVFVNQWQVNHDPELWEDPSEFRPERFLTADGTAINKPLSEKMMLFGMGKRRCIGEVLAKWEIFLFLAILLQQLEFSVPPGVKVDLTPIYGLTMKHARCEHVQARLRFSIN
Put plainly: Inhibition of CYP1A2 in human liver microsomes at 0.4 uM. The series is classed as ADME, Microsome.

For series [4], the target named is CYP2D6 (Homo sapiens, UniProt P10635). Put plainly: Inhibition of CYP2D6 in human liver microsomes at 0.4 uM. The series is classed as ADME, Microsome.
The target in series [5] is CYP2C19 (Homo sapiens, UniProt P33261). Put plainly: Inhibition of CYP2C19 in human liver microsomes at 0.4 uM. Format: ADME, Microsome.
For series [6], the target named is CYP3A4 (Homo sapiens, UniProt P08684). Put plainly: Inhibition of CYP3A4 in human liver microsomes at 0.4 uM. The series is classed as ADME, Microsome.
For series [7], the target named is Cytochrome P450 3A4 (Homo sapiens, UniProt P08684). Put plainly: Inhibition of CYP3A4 in human liver microsomes. Format: ADME, Microsome.
A short description of series [8]: Selectivity ratio of IC50 for CYP3A4 in human liver microsomes to IC50 for CYP26A1 in human MCF7 cell microsomes.
The target of series [9] is Cytochrome P450 2C9 (Homo sapiens, UniProt P11712). Put plainly: Inhibition of CYP2C9 in human liver microsomes. Format: ADME, Microsome.
The target in series [10] is Cytochrome P450 2C19 (Homo sapiens, UniProt P33261). Put plainly: Inhibition of CYP2C19 in human liver microsomes. Format: ADME, Microsome.
Series [11] is described as follows: Selectivity ratio of IC50 for CYP1A2 in human liver microsomes to IC50 for CYP26A1 in human MCF7 cell microsomes.
The nature of series [12]: Selectivity ratio of IC50 for CYP2C9 in human liver microsomes to IC50 for CYP26A1 in human MCF7 cell microsomes.
Series [13] deals with T3, Cytochrome P450 1A2 (Homo sapiens, UniProt P05177).
T3 sequence (P05177 whole entry): T2 sequence (P05177 whole entry)
Put plainly: Inhibition of CYP1A2 in human liver microsomes. The series is classed as ADME, Microsome.

Series [14] can be described thus: Selectivity ratio of IC50 for CYP2D6 in human liver microsomes to IC50 for CYP26A1 in human MCF7 cell microsomes.
For series [15], the target named is Cytochrome P450 2D6 (Homo sapiens, UniProt P10635). Put plainly: Inhibition of CYP2D6 in human liver microsomes. The series is classed as ADME, Microsome.
Cytochrome P450 2D6, sequence (P10635 whole entry): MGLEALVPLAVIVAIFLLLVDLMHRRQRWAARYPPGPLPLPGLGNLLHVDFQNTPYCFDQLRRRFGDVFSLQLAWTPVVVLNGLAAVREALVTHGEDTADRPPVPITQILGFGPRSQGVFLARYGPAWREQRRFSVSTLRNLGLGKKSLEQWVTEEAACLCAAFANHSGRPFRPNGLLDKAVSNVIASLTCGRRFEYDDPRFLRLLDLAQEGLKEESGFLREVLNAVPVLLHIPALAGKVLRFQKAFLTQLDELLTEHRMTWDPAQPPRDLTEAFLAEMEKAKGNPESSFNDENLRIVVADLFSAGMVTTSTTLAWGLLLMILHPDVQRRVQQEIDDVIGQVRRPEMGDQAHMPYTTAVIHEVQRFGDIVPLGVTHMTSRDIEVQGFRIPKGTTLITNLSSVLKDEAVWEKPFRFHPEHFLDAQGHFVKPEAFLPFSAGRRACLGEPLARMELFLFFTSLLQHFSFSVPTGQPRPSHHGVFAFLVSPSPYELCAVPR

CYP3A4, sequence (P08684 whole entry): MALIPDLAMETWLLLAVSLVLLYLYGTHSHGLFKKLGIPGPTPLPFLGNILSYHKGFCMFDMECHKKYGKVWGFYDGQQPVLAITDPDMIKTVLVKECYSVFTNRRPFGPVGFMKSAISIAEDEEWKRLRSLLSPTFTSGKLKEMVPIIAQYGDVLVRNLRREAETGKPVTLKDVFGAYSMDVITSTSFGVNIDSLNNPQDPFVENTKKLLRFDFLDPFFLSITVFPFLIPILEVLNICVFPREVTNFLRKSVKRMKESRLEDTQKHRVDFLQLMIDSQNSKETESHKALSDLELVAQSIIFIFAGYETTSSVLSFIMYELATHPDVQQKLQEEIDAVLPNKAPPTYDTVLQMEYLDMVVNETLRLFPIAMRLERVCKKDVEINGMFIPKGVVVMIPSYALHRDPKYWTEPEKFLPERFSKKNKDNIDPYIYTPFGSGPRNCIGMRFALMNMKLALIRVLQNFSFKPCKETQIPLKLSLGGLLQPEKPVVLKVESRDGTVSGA
CYP2C9, sequence (P11712 whole entry): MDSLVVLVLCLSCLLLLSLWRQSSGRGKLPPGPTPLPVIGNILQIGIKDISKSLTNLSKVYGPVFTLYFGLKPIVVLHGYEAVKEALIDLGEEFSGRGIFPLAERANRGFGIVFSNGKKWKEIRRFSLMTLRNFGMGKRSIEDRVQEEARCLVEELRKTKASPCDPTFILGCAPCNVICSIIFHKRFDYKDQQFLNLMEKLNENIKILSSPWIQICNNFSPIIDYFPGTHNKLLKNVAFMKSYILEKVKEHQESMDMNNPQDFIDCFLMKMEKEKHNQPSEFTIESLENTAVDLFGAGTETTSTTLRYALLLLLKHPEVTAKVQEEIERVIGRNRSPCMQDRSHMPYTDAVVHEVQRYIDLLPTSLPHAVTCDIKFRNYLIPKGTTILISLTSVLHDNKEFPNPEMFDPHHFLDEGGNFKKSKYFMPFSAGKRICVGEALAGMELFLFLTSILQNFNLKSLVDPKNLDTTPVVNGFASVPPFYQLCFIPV
CYP2C19, sequence (P33261 whole entry): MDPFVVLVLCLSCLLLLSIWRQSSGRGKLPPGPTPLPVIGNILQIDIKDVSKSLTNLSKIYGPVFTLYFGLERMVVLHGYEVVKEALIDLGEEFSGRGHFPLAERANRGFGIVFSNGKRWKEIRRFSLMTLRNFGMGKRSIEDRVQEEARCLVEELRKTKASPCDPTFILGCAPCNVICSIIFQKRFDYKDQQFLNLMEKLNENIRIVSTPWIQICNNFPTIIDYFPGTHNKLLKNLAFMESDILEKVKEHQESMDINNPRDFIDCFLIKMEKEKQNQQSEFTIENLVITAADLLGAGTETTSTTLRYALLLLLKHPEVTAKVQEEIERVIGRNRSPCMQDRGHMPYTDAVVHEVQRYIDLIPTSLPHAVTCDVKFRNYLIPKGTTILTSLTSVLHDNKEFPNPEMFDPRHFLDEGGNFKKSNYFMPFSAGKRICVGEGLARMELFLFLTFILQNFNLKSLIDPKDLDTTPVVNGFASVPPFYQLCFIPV
CYP2D6, sequence (P10635 whole entry): as the sequence (P10635 whole entry) above
Cytochrome P450 3A4, sequence (P08684 whole entry): as the sequence (P08684 whole entry) above
Cytochrome P450 2C9, sequence (P11712 whole entry): as the sequence (P11712 whole entry) above
Cytochrome P450 2C19, sequence (P33261 whole entry): as the sequence (P33261 whole entry) above

`CCNC(=O)C(C)(C)C(c1ccc(Nc2ccccc2)cc1)n1ccnc1` (stereo not drawn) gave a pIC50 in series [1] of 6.60.

Consider `CC(C)(C(=O)O)C(c1ccc(Nc2ccc(C(=O)O)cc2)cc1)n1cncn1` (stereo not drawn), for which the negative-log IC50 (pIC50) in [1] was 7.07.

With `CNC(=O)C(C)(C)C(c1ccc(Nc2ccc(OC)cc2)cc1)n1ccnc1` (stereo not drawn), the pIC50 in series [1] is less than 6.00.

Turning to `CNC(=O)C(C)(C)C(c1ccc(Nc2ccccc2)cc1)n1ccnc1` (stereo not drawn), the negative-log IC50 (pIC50) in [1] is 6.70.

In series [1], `CNC(=O)C(C)(C)C(c1ccc(Nc2ccccc2)cc1)n1cncn1` (stereo not drawn) gave a negative logarithm of the IC50 (pIC50) of 6.00.

For `C[C@H]([C@@H](c1ccc(Nc2nc3ccccc3s2)cc1)n1cncn1)N(C)C`, the inhibition at 0.4 µM was 3% in series [2]; 6% in [3]; 27% in series [4]; 17% in series [5]; 83% in series [6].

Take `COC(=O)C(C)(C)C(c1ccc(Nc2ccccc2)cc1)n1cncn1` (stereo not drawn): the pIC50 in [7] is 6.70; in [9], 5.04; in [10], 5.38; in series [1], 7.89; in series [13], 5.07; in [15] it was 5.89. For the same molecule, the inhibition at 0.4 µM was 19% in series [2]; 10% in series [3]; 13% in series [4]; 19% in series [5]; 47% in series [6]. Further, the “Ratio IC50” value is 15 in series [8], greater than 100 in [11], greater than 100 in series [12] and greater than 100 in [14].

For the molecule `CC(C)(C(=O)O)C(c1ccc(Nc2ccccc2)cc1)n1ccnc1` (stereo not drawn), the pIC50 in [1] was less than 6.00.

`CNC(=O)C(C)(C)C(c1ccc(Nc2ccc(Cl)cc2)cc1)n1ccnc1` (stereo not drawn) had a negative-log IC50 (pIC50) in series [1] of 6.00.

In series [1], `COC(=O)C(C)(C)C(c1ccc(Nc2ccc(C(C)=O)cc2)cc1)n1cncn1` (stereo not drawn) had a negative-log IC50 (pIC50) of 7.02.

Broadly, the pIC50 is the IC50 on a negative log10 scale, so that one unit is a factor of ten. Usually inhibition stands for the drop in the measured response relative to a control, in per cent. Lower therefore signals a weak effect.
